Experimental findings from ChEMBL document CHEMBL4145448, “Broad activity of diphenyleneiodonium analogues against Mycobacterium tuberculosis, malaria parasites and bacterial pathogens” (Eur J Med Chem, 2018) are described below.

For series [1], the system named is Plasmodium falciparum. The series is described as follows: Growth inhibition of CQ-sensitive GFP-fused Plasmodium falciparum D10 after 90 hrs by ethidium bromide staining based flow cytometry. Type of series: functional, organism-based. The note with it: D10, 90 h. The method in brief:
(§1)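 Parasites cultured in human O+ erythrocytes in RPMI-HEPES pH 7.4 with hypoxanthine, NaHCO3, gentamicin and 0.5% Albumax II under 1% O2/4% CO2 at 37 °C. Synchronised to rings with heparin plus sorbitol. Set up at 1% parasitaemia and 1% haematocrit with 10x compound added. Cultured 90 h to next-cycle trophozoites. Stained with 10 µg/mL ethidium bromide for 1 h, washed, parasitaemia counted by flow cytometry with GFP gating.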
In general terms: A flow cytometer gives signals particle by particle.

In series [2] the test system is Mycobacterium tuberculosis. The experiment in a line: Antimycobacterial activity against Mycobacterium tuberculosis H37Rv ATCC 25618 after 7 days by resazurin dye based assay. Format: functional. The note with it: H37Rv ATCC 25618, 168 h. The method in brief:
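H37Rv grown at 37 °C in 7H9 with 10% ADC, 0.5% glycerol and 0.02% tyloxapol. Compounds serially diluted in water, 0 to 10 µM, in triplicate. Culture adjusted to OD600 0.001 and incubated 7 days at 37 °C. Resazurin (0.05% w/v) added for 4-24 h and fluorescence read at 590 nm. MIC is the lowest concentration giving complete growth inhibition versus untreated. Rifampicin served as control.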

Series [3] can be described thus: Selectivity index, ratio of CC50 for human HepG2 cells in presence of 1% FBS to MIC for Mycobacterium tuberculosis H37Rv ATCC 25618. Format: toxicity. Conditions: read-out: Selectivity Index.
Series [4] in a line: Selectivity index, ratio of CC50 for human HepG2 cells in presence of 10% FBS to MIC for Mycobacterium tuberculosis H37Rv ATCC 25618. Conditions: read-out: Selectivity Index. Type of series: toxicity.
Series [5] in a line: Cytotoxicity against human HepG2 cells after 24 hrs in presence of 1% FBS by resazurin dye based assay. Type of series: cell-based. The method in brief: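 HepG2 cells seeded at 4000/well in DMEM with 1% FBS and allowed to attach for 24 h at 37 °C, 5% CO2. Compounds added from 300 to 0.14 µM in 3-fold steps and incubated 24 h. 10 µM resazurin added for 2 h, fluorescence read at ex/em 560/590. Percent viability computed relative to untreated and negative controls, duplicate wells.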
(In general: Alamar Blue is a resazurin reagent that responds to reducing activity.)

A short description of series [6]: Cytotoxicity against human HepG2 cells after 24 hrs in presence of 10% FBS by resazurin dye based assay. Format: cell-based. The essentials:
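HepG2 cells seeded at 4000/well in DMEM with 10% FBS and allowed to attach for 24 h at 37 °C, 5% CO2. Compounds added from 300 to 0.14 µM in 3-fold steps and incubated 24 h. 10 µM resazurin added for 2 h, fluorescence read at ex/em 560/590. Percent viability computed relative to untreated and negative controls, duplicate wells.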

Series [7] in a line: Selectivity index, ratio of CC50 for human HepG2 cells in presence of 1% FBS to IC50 for CQ-sensitive GFP-fused Plasmodium falciparum D10. Format: toxicity. The note with it: read-out: Ratio IC50.
Series [8] can be described thus: Selectivity index, ratio of CC50 for human HepG2 cells in presence of 10% FBS to IC50 for CQ-sensitive GFP-fused Plasmodium falciparum D10. Format: toxicity. The note with it: read-out: Ratio IC50.
Series [9] concerns Plasmodium falciparum. The experiment in a line: Growth inhibition of […] GFP-fused Plasmodium falciparum D10 after 90 hrs by ethidium bromide staining based flow cytometry. Format: functional, organism-based. The note with it: D10, 90 h. The essentials:
as §1

Series [10] can be described thus: Selectivity index, ratio of CC50 for human HepG2 cells in presence of 1% FBS to IC50 for drug-resistant GFP-fused Plasmodium falciparum D10. Type of series: toxicity. The note with it: read-out: Ratio IC50.
The nature of series [11]: Selectivity index, ratio of CC50 for human HepG2 cells in presence of 10% FBS to IC50 for drug-resistant GFP-fused Plasmodium falciparum D10. Type of series: toxicity. The note with it: read-out: Ratio IC50.

Converted amounts (≈) assume the structure as drawn.

For orientation: IC50 means the point on the concentration scale where inhibition reaches its midpoint. Read a high IC50 as weaker potency in that assay. Usually MIC stands for the least concentration at which growth counts as inhibited. Low values mean a more susceptible organism, high ones a less susceptible organism. One may read the CC50 as the concentration that lowers cell viability or growth by half. Turning to `Fc1ccc(Cl)c2c1[I+]c1ccccc1-2`, the IC50 in the series with Plasmodium falciparum [1] was more than 1000 nM. In addition, it took 0.27 µM to inhibit growth in series [2] (MIC). Also, the results for the selectivity ratio in series [3] and in series [4] were 3.4 and 10, respectively. Further, the CC50 at 24 h is 930 nM in series [5] and 2720 nM in [6].

The compound `Cc1cccc2c1-c1cccc(Cl)c1[I+]2` gave an IC50 in the series with Plasmodium falciparum [1] of 110 nM. Also, the MIC in series [2] was determined as 0.27 µM. The selectivity ratio in series [3] stood at 0.22; in series [4], 1.8; in series [7], 0.63; in [8] it was 5.1. For the same compound, the CC50 at 24 h in series [5] came out at 60.1 nM; in [6], 486 nM.

In the series with Plasmodium falciparum [1], `FC(F)(F)Oc1cccc2c1-c1ccccc1[I+]2` displayed an IC50 of 130 nM. This compound had an MIC in [2] of 0.25 µM. For the same compound, the selectivity ratio is 0.21 in series [3], 0.99 in series [4], 0.39 in series [7] and 1.9 in series [8]. The CC50 at 24 h in [5] is 50.3 nM; in series [6] it was 251 nM.

Turning to `COc1ccc(Cl)c2c1[I+]c1ccccc1-2`, in the series on Plasmodium falciparum [1], inhibition was half-maximal at 130 nM (IC50). In [2], this compound showed an MIC of 0.51 µM. The selectivity ratio is 0.31 in series [3], 0.44 in series [4], 1.2 in series [7] and 1.75 in series [8]. The CC50 at 24 h in series [5] was 150 nM; in series [6], 224 nM.

Turning to `Fc1cccc2c1-c1c(Cl)cccc1[I+]2`, in the series with Plasmodium falciparum [1], the IC50 was more than 1000 nM. Besides, inhibition of growth in series [2] (MIC) required 1 µM. The selectivity ratio was 0.38 in [3], 0.8 in series [4] and less than 0.83 in [8]. Besides, the CC50 at 24 h in series [5] is 392 nM; in series [6], 833 nM.

For the compound `Clc1ccc(Cl)c2c1[I+]c1ccccc1-2`, the IC50 with Plasmodium falciparum [1] is more than 1000 nM. In [2], the lowest concentration to inhibit growth (MIC) was 0.5 µM. Besides, the figures for the selectivity ratio in series [3] and in series [4] were 1.8 and 3.7, respectively. Also, the CC50 at 24 h in series [5] was found to be 894 nM; in series [6], 1850 nM.

Turning to `FC(F)(F)c1cccc2c1-c1ccccc1[I+]2`, the IC50 with Plasmodium falciparum [1] came out at 130 nM; with Plasmodium falciparum [9], 140 nM. Also, in series [2], the MIC came to 0.26 µM. Also, the selectivity ratio in series [3] amounted to 0.09; in [4], 0.36; in [7] it was 0.18; in [10] it was 0.18; in [8] it was 0.72; in series [11] it was 0.7. Also, the cytotoxic concentration (CC50) at 24 h in [5] is 23.6 nM; in [6], 94.7 nM.

`Fc1cccc2c1-c1c(F)cccc1[I+]2`: in the series with Plasmodium falciparum [1], the IC50 turned out to be 840 nM. Further, inhibition of growth in [2] (MIC) required 0.28 µM. Also, the selectivity ratio is 0.32 in [3], 0.58 in [4], 0.11 in series [7] and 0.19 in [8]. The CC50 at 24 h in [5] turned out to be 88.6 nM; in series [6], 161 nM.

In the series on Plasmodium falciparum [1], `Fc1cccc2c1-c1cccc(Cl)c1[I+]2` yielded a 50% inhibitory concentration (IC50) of 190 nM. In addition, in series [2], the MIC turned out to be 0.27 µM. The selectivity ratio was 0.19 in series [3], 1.4 in [4], 0.28 in [7] and 2.1 in series [8]. For the same compound, the results for the 50% cytotoxic concentration (CC50) at 24 h in series [5] and in [6] were 52.4 nM and 386 nM, respectively.

`Cc1ccc(Cl)c2c1[I+]c1ccccc1-2` had an IC50 in the series on Plasmodium falciparum [1] of 110 nM. In series [2], the MIC is 0.13 µM. For the same compound, the selectivity ratio in series [3] came to 0.74; in series [4] it was 2.8; in [7] it was 0.82; in series [8], 3.1. The CC50 at 24 h in series [5] came to 93 nM; in [6], 349 nM.

In the series on Plasmodium falciparum [1], `Clc1cccc2c1[I+]c1cccc(Cl)c1-2` came in with an IC50 of 360 nM. The minimum inhibitory concentration (MIC) in series [2] was 0.26 µM. The selectivity ratio in series [3] turned out to be 0.32; in [4], 2.1; in series [7] it was 0.23; in series [8], 1.5. The CC50 at 24 h in series [5] was 84.6 nM; in series [6], 544 nM.

Compound `CO[C@H]1/C=C/O[C@@]2(C)Oc3c(C)c(O)c4c(O)c(c(/C=N/N5CCN(C)CC5)c(O)c4c3C2=O)NC(=O)/C(C)=C\C=C\[C@H](C)[C@H](O)[C@@H](C)[C@@H](O)[C@@H](C)[C@H](OC(C)=O)[C@@H]1C` [RIFAMPIN] yielded an MIC in series [2] of 0.3 to 0.61 µM (≈ 0.247 to 0.502 µg/mL).
